ChEMBL document CHEMBL4680128, “Synthesis of a novel and potent small-molecule antagonist of PAC1 receptor for the treatment of neuropathic pain” (Eur J Med Chem, 2020)
Active and inactive are the calls of the source.

Columns and labels:
[1] = Effect on nociception on contralateral paw in ddy mouse model of spinal nerve ligation-induced neuropathic pain at 30 mg/kg, po administered as single dose measured up to 24 hrs; type: ADME, organism-based; details: in vivo
Summary of the method: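 Spinal nerve ligation performed in male ddY mice. On day 14 after SNL, a single oral dose of 30 mg/kg given. Ipsilateral and contralateral hind-paw 50% gram thresholds measured by von Frey up-down method at serial times after dosing. n = 6 per group, compared with vehicle.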

[2] = target: T1, Pituitary adenylate cyclase-activating polypeptide type I receptor (Homo sapiens, UniProt P41586); assay: Antagonist activity at PAC1 receptor (unknown origin) expressed in CHO cells assessed as inhibition of PACAP-induced inhibition of CREB phosphorylation preincubated for 30 mins followed by PACAP stimulation and measured after 30 mins by Western blot analysis; type: cell-based; details: for inhibition: filed as antagonist, time 60.0 min
Summary of the method: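 PAC1/CHO cells seeded at 1×10^5 cells/well and grown 48 h, then pretreated 30 min with agent over 10 pM to 10 nM (vehicle 0.1% DMSO). Stimulated with PACAP 1 nM for 30 min. Western blot of 20 µg lysate for phospho-CREB (Ser133) and total CREB, with pCREB normalised to total CREB. IC50 taken from the dose series. n = 3-5.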

[3] = Effect on nociception on contralateral paw in ddy mouse model of spinal nerve ligation-induced neuropathic pain at 100 pmol, it administered as single dose measured up to 24 hrs; type: ADME; details: in vivo, icv_or_intrathecal
[4] = target: T1, Pituitary adenylate cyclase-activating polypeptide type I receptor; assay: Antagonist activity at PAC1 receptor (unknown origin) expressed in CHO cells assessed as inhibition of PACAP-induced inhibition of CREB phosphorylation at 1 nM preincubated for 30 mins followed by PACAP stimulation and measured after 30 mins by Western blot analysis relative to control; values are per cent of control; details: time 60.0 min
Target sequence in this assay (P41586 21-468 limits assumed): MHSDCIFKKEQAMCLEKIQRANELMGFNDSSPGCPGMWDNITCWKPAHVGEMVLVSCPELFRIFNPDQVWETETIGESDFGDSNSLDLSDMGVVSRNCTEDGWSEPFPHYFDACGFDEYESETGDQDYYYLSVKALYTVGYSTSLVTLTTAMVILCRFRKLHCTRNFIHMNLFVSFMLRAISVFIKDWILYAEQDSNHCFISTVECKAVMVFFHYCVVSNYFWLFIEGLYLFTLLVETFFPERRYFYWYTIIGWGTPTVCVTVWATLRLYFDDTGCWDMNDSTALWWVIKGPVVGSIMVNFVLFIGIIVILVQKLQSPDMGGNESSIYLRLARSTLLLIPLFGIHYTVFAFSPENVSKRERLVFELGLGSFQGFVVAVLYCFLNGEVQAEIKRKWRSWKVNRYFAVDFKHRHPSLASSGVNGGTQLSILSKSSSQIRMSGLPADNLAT

Mus musculus [5] = species: Mus musculus; assay: Antiallodynic activity in PACAP-induced mechanical allodynia ddy mouse model assessed as increase in ipsilateral paw withdrawal threshold at 100 pmol, it; type: functional, organism-based
Summary of the method: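 Male ddY mice, 6 weeks old at start. Agent 100 pmol co-injected i.t. with PACAP 100 pmol in 5 µl by lumbar (L5/L6) puncture; diluted in PBS or ACSF. Hind-paw 50% withdrawal threshold measured with von Frey hairs by the up-down method. n = 6, compared with vehicle.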

Mus musculus [6] = assay: Antiallodynic activity in ddy mouse model of spinal nerve ligation-induced neuropathic pain assessed as […] at 100 pmol, it administered as single dose measured up to 24 hrs; type: functional, organism-based; details: time hrs <=24

IC50 [2] [nM]	inhibition [2]	residual activity [4] [%]	Structure (SMILES)	Activity [1]	Activity [3]	Activity (Mus musculus [5])	Activity (Mus musculus [6])
< 0.01	Dose-dependent effect	11.9	O=C(NCCc1c[nH]cn1)C1CC(=O)N(c2n[nH]c3c(Cl)cccc23)C1 (centres undefined)	Non-Toxic	Non-Toxic	Active	Active
0.182	Dose-dependent effect	30.6	O=C(NCCc1c[nH]cn1)C1CC(=O)N(c2n[nH]c3ccccc23)C1 (centres undefined)	Non-Toxic	Non-Toxic	Active	Active
